The values below come from ChEMBL document CHEMBL3745677, “Discovery of 6-(4-{[5-Cyclopropyl-3-(2,6-dichlorophenyl)isoxazol-4-yl]methoxy}piperidin-1-yl)-1-methyl-1H-indole-3-carboxylic Acid: A Novel FXR Agonist for the Treatment of Dyslipidemia” (J Med Chem, 2015).

Series [1] has as its system Rattus norvegicus. Put plainly: Antidyslipidemic activity in ZDF rat assessed as VLDL level at 3 mg/kg for 9 days by FPLC analysis (reference value: 35 mg/dL). Type of series: functional, Zucker.
A short description of series [2]: Cmax in rat at ED50 dose for lipid modulation. Type of series: ADME, organism-based. The note with it: in vivo.
Series [3] is described as follows: Oral bioavailability in cynomolgus monkey at 3 mg/kg by LC-MS/MS analysis. Type of series: ADME, organism-based, Macaca fascicularis. The note with it: in vivo. A digest of the protocol: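 Bioavailability calculated from a 3 mpk oral/nasogastric dose (1.0% CMC/0.25% PS80/0.05% antifoam in water) against a 0.91 mpk IV dose (5% Solutol/5% EtOH in saline). Plasma analyzed by LC-MS/MS; mean ± SD, N=2-3.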

Series [4] deals with Rattus norvegicus. Briefly: Antidyslipidemic activity in ZDF rat assessed as LDL/IgHDL level at 10 mg/kg cotreated with 0.3 mg/kg rosiglitazone for 9 days by FPLC analysis (reference value: 17.8 mg/dL). Type of series: functional, Zucker.
Series [5] has as its system Mus musculus. Put plainly: Antidyslipidemic activity in western-diet fed mouse expressing LDL-receptor (-/-) assessed as decrease in total cholesterol level at 3 mg/kg qd for a week administered via gavage […]. Format: functional. The following applies: po. A digest of the protocol: (§1)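 Male LDLR null mice, six per group, were gavaged once daily for one week with compound (in situ sodium salt) or vehicle (5% Solutol, 5% EtOH, 1% wt/v CMC) at 5 mL/kg. On day 7 they were bled by cardiac puncture under CO2 anaesthesia. Serum cholesterol and triglycerides were measured enzymatically on a clinical chemistry analyser (mean ± SD, n=6). ED50 was obtained by nonlinear regression.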

The nature of series [6]: Tmax in cynomolgus monkey at 3 mg/kg, po by LC-MS/MS analysis. Format: ADME, organism-based, Macaca fascicularis. The following applies: in vivo. A digest of the protocol:
(§2)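 Oral/nasogastric dosing at 3 mpk in 1.0% CMC/0.25% PS80/0.05% antifoam in purified water. Plasma samples collected and analyzed by LC-MS/MS; parameters reported as mean ± SD, N=2-3.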

A short description of series [7]: AUC (0 to 24 hrs) in Sprague-Dawley rat at 3 mg/kg, po by LC-MS/MS analysis. Type of series: ADME, organism-based. The arrangement: time < 24 hr, dose 3 mg/kg, route oral. The following applies: in vivo. A digest of the protocol: (§3)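 Sprague Dawley rats, Beagle dogs and Cynomolgus monkeys were dosed IV at 1 mg/kg (rat, dog) or 0.91 mpk (monkey) in 5% Solutol/5% EtOH in saline. Oral/nasogastric dosing was 3 mpk in 1.0% CMC/0.25% PS80/0.05% antifoam in purified water. Samples were processed to plasma and analysed by LC-MS/MS; values are mean ± SD, N=2-3.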

Series [8] concerns the target T1, Progesterone receptor (Homo sapiens, UniProt P06401).
T1 sequence (P06401 whole entry): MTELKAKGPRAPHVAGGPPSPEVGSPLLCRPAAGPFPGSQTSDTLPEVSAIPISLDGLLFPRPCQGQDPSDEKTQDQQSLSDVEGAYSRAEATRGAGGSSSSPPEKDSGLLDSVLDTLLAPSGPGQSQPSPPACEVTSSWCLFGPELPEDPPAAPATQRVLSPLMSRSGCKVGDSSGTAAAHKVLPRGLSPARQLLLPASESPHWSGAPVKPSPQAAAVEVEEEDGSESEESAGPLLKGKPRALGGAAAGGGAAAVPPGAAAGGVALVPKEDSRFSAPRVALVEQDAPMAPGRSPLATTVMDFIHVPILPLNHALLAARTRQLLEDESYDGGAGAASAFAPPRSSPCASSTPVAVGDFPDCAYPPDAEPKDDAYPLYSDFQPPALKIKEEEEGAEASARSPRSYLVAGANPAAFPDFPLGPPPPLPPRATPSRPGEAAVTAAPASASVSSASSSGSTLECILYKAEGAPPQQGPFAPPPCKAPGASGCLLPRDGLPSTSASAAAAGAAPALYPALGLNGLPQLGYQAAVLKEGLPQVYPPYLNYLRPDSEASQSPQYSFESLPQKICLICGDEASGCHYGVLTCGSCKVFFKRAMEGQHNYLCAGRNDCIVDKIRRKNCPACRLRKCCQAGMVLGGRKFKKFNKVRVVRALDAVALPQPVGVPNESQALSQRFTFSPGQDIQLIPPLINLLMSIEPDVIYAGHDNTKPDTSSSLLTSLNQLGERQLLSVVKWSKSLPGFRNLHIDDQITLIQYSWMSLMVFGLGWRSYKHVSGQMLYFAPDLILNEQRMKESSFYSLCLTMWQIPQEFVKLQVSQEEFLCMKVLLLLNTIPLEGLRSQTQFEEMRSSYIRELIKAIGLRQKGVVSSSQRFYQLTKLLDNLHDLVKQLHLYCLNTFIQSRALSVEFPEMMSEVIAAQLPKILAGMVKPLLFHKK
Put plainly: Agonist activity at progesterone receptor (unknown origin) expressed in HEK293 cells assessed as transcriptional activation. Type of series: cell-based.

Series [9] is described as follows: Clearance in Sprague-Dawley rat at 1 mg/kg, iv by LC-MS/MS analysis. Type of series: ADME, organism-based. The note with it: in vivo. A digest of the protocol: as §3
The subject of series [10] is Mus musculus. Put plainly: Antidyslipidemic activity in western-diet fed mouse expressing LDL-receptor (-/-) assessed as decrease in triglyceride level at 30 mg/kg qd for a week administered via gavage […]. Format: functional. The note with it: po. A digest of the protocol:
as §1

Series [11] relates to Rattus norvegicus. Briefly: Antidyslipidemic activity in ZDF rat assessed as HDL level at 3 mg/kg for 9 days by FPLC analysis (reference value: 48.3 mg/dL). Type of series: functional, Zucker.
Series [12] relates to Mus musculus. Briefly: Antidyslipidemic activity in western-diet fed mouse expressing LDL-receptor (-/-) assessed as decrease in triglyceride level administered once daily for a week via gavage […]. Format: functional. The note with it: po. A digest of the protocol:
as §1

The test system of series [13] is Mus musculus. Briefly: Antidyslipidemic activity in western-diet fed mouse expressing LDL-receptor (-/-) assessed as decrease in low density lipoprotein level at 30 mg/kg qd for a week administered via gavage by FPLC analysis. Type of series: functional. The following applies: po. A digest of the protocol: (§4)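 LDLR null male mice, six per group, were dosed by gavage once daily for one week (vehicle 5% Solutol, 5% EtOH, 1% wt/v CMC; 5 mL/kg). Serum was collected by cardiac puncture on day 7 under CO2 anaesthesia. Pooled serum from each treatment group was fractionated by FPLC to quantify VLDL and LDL.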

Series [14] in a line: AUC (0 to 24 hrs) in beagle dog at 1 mg/kg, iv by LC-MS/MS analysis. Format: ADME, organism-based, Canis lupus familiaris. Also noted: time < 24 hr, dose 1 mg/kg, route intravenous. The note with it: in vivo. A digest of the protocol: as §3
For series [15], the system named is Mus musculus. Briefly: Antidyslipidemic activity in western-diet fed mouse expressing LDL-receptor (-/-) assessed as decrease in very-low density lipoprotein level at 10 mg/kg qd for a week administered via gavage by FPLC analysis. Type of series: functional. The following applies: po. A digest of the protocol: as §4
A short description of series [16]: Terminal half life in Sprague-Dawley rat at 1 mg/kg, iv by LC-MS/MS analysis. Format: ADME, organism-based. The following applies: in vivo, read-out: beta t1/2 (converted). A digest of the protocol:
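Intravenous dose given in 5% Solutol / 5% EtOH in saline (1 mg/kg rat and dog, 0.91 mpk monkey). Plasma samples collected and analyzed by LC-MS/MS; parameters reported as mean ± SD, N=2-3.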

A short description of series [17]: Terminal half life in beagle dog at 3 mg/kg, po by LC-MS/MS analysis. Format: ADME, organism-based, Canis lupus familiaris. The note with it: in vivo, read-out: beta t1/2 (converted). A digest of the protocol: as §2

As for `Cn1cc(C(=O)O)c2ccc(N3CCC(OCc4c(-c5c(Cl)cccc5Cl)noc4C4CC4)CC3)cc21` [TERN-101], the Activity in [1] was 21.9 mg/dL; in series [4], 20.3 mg/dL; in [11] it was 62.5 mg/dL. Moreover, the Cmax in series [2] was found to be 4.62 ng/mL. This molecule gave a bioavailability in series [3] of 24%. Besides, in series [5], the inhibition in vivo at 3 mg/kg turned out to be 57%. In addition, the Tmax in series [6] was 3.33 h. In addition, the AUC(0-t) at 24 h in series [7] was 365 ng·h/mL; in series [14], 1780 ng·h/mL. Moreover, the EC50 in [8] was greater than 10 µM. The clearance in series [9] worked out at 30 mL/min/kg. Besides, the inhibition in vivo at 30 mg/kg stood at 83% in [10] and 62% in series [13]. For the same molecule, the ED50 in series [12] worked out at 3.4 mg/kg. In addition, in [15], the inhibition in vivo at 10 mg/kg was 96%. In addition, the half-life is 2 h in series [16] and 7 h in series [17].

Usually Cmax stands for the peak of the concentration-time curve. By bioavailability is commonly meant dose-corrected exposure relative to a reference, in per cent. One may read the inhibition in vivo as the relative decrease from the control value, in per cent. One may read the Tmax as the time at which the peak concentration occurs. As usually defined, the AUC(0-t) is exposure summed from dosing to a finite time, without extrapolation to infinity. Broadly, the EC50 is the midpoint of the concentration-response curve. Broadly, the clearance is a measure of how efficiently the substance is removed, as volume per time.
